The target of assay [1] is T1, Progesterone receptor (Homo sapiens) (UniProt P06401).
T1 sequence (whole entry): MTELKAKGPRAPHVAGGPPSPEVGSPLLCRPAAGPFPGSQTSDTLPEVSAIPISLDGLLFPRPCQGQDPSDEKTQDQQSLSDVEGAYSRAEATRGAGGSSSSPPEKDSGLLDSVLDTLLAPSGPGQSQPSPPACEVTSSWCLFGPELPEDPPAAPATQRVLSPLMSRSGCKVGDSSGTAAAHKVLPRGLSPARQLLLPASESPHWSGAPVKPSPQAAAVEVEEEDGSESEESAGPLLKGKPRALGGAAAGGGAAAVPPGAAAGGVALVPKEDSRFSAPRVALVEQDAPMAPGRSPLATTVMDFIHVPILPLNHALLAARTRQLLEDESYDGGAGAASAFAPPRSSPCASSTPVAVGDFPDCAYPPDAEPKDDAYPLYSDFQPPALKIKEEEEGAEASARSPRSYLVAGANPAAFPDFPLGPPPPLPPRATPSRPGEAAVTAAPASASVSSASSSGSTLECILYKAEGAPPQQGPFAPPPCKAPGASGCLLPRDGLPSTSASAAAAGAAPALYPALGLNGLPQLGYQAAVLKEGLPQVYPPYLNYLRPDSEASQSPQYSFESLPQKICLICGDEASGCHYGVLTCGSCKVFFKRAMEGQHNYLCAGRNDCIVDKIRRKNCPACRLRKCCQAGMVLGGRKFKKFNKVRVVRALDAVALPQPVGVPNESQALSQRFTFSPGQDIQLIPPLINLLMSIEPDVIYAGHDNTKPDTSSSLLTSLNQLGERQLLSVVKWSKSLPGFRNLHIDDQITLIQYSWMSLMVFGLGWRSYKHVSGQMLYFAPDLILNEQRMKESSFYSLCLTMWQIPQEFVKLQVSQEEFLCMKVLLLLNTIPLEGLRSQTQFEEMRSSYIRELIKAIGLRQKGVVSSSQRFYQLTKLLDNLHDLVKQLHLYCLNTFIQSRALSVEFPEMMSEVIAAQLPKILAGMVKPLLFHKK
Kind of assay: Agonistic activity by cotransfection assay against human Progesterone receptor in T47D cells. Type of assay: functional, cell-based. In short, it runs like this: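 T47D human breast cancer cells (high endogenous hPR) incubated with test compound in 96-well format; alkaline phosphatase expression measured by absorbance. […] EC50 from full dose–response curves; mean of at least three separate experiments in triplicate, or single experiment where no error given.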

Assay [2] concerns the target T2, Progesterone receptor (Homo sapiens, UniProt P06401).
T2 sequence (P06401 whole entry): T1 sequence (whole entry)
Put plainly: Agonistic effect on transcriptional activity in T47D cells expressing human Progesterone receptor. Type of assay: functional, cell-based. In short, it runs like this: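 T47D human breast cancer cells, which express high levels of hPR, incubated with test compound. Readout is absorbance from induced alkaline phosphatase expression. […] Values are the mean of at least three separate experiments in triplicate; values without SEM are from a single experiment.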

Assay [3] has as its target T1, Progesterone receptor (Homo sapiens). Kind of assay: (§1) Compound was tested for agonistic activity by cotransfection assay against human Progesterone receptor in CV-1 cells. Type of assay: functional, cell-based.
For assay [4], the target named is T2, Progesterone receptor. Kind of assay: Compound was evaluated for its binding affinity against baculovirus expressed Progesterone receptor.
For assay [5], the target named is T2, Progesterone receptor. The assay is described as §1. It is filed as functional, cell-based.
Assay [6] concerns the target T1, Progesterone receptor (Homo sapiens). Kind of assay: (§2) Antagonistic activity by cotransfection assay against human Progesterone receptor in CV-1 cells. It is filed as functional, cell-based.
Assay [7] has as its target T2, Progesterone receptor. The description is as §2. Type of assay: functional, cell-based.

SMILES strings stand for the structures.

In assay [1], `CC1=CC(C)(C)Nc2ccc3c(c21)C(c1ccc(Cl)cc1)Oc1ccccc1-3` (configuration not stated) yielded an Efficacy of 48%. Also, the EC50 (in general, the concentration needed to bring the measured effect to its halfway point) in assay [2] was determined as 32 nM.

For `C[C@@H]1CC(C)(C)Nc2ccc3c(c21)[C@H](c1ccc(Cl)cc1)Oc1ccccc1-3`, the Efficacy worked out at 58% in assay [3] and 56% in assay [6]. In addition, the Ki (usually the equilibrium dissociation constant of an inhibitor or competing ligand from its target) in assay [4] was 91 nM. This molecule registered an EC50 in assay [5] of 48 nM. Moreover, in assay [7], the IC50 – broadly, the midpoint of a concentration-inhibition curve – stood at 3100 nM.

These data come from ChEMBL document CHEMBL1132711 (J Med Chem, 1999).
